In brackets after ≈: the same amount, converted by molar mass.
What was measured:
Type in all cases: functional
[1] = system: Mycobacterium tuberculosis; assay: Antimycobacterial activity against Mycobacterium tuberculosis H37Rv after up to 28 days; settings: 672 h
How it was run: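 Lowenstein-Jensen agar dilution against M. tuberculosis H37Rv. Compounds were made up as 2000 µg/ml DMSO stocks and added to liquid L.J. medium at primary levels of 1000, 500 and 250 µg/ml and secondary levels of 200–3.25 µg/ml. The medium was inspissated, held 24 h at 37 °C, then streaked with bacilli from saline suspension. Growth was read at 12, 22 and 28 days against drug-free controls. MIC was the lowest concentration giving no colonies or fewer than 20.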

Aspergillus niger = assay: Antifungal activity against Aspergillus niger MTCC 282 by broth microdilution method
Candida albicans = assay: Antifungal activity against Candida albicans MTCC 227 by broth microdilution method
Staphylococcus aureus = assay: Antibacterial activity against Staphylococcus aureus MTCC 96 by broth microdilution method
How it was run: (§1)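 Serial dilutions in Mueller Hinton broth, drugs diluted in DMSO from a 2000 µg/ml stock, inoculum adjusted by turbidity to 10⁸ CFU/ml, ampicillin as reference. Primary screen at 500, 250 and 125 µg/ml; actives retested at 100 down to 1.5625 µg/ml. Incubated overnight at 37 °C.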

Streptococcus pyogenes = assay: Antibacterial activity against Streptococcus pyogenes MTCC 442 by broth microdilution method; how it was run: as §1
Escherichia coli = assay: Antibacterial activity against Escherichia coli MTCC 443 by broth microdilution method; how it was run: as §1
Pseudomonas aeruginosa = assay: Antibacterial activity against Pseudomonas aeruginosa MTCC 2488 by broth microdilution method; how it was run: as §1
[2] = system: Mycobacterium tuberculosis; assay: Antimycobacterial activity against Mycobacterium tuberculosis H37Rv at MIC concentration after up to 28 days
Aspergillus clavatus = assay: Antifungal activity against Aspergillus clavatus MTCC 1323 by broth microdilution method

Row | SMILES | MIC [1] [µg/mL] | MIC (Aspergillus niger) [µg/mL] | MIC (Candida albicans) [µg/mL] | MIC (Staphylococcus aureus) [µg/mL] | MIC (Streptococcus pyogenes) [µg/mL] | MIC (Escherichia coli) [µg/mL] | MIC (Pseudomonas aeruginosa) [µg/mL] | inhibition (INH) [2] [%] | MIC (Aspergillus clavatus) [µg/mL]
1 | NNc1nc2ccc(F)cc2s1 | 250 (≈ 1360 µM) | > 1000 | 250 (≈ 1360 µM) | 500 (≈ 2730 µM) | 250 (≈ 1360 µM) | 250 (≈ 1360 µM) | 250 (≈ 1360 µM) | 98 | > 1000
2 | NNc1nc2ccc(Br)cc2s1 | 500 (≈ 2050 µM) | 500 (≈ 2050 µM) | 500 (≈ 2050 µM) | 250 (≈ 1020 µM) | 500 (≈ 2050 µM) | 500 (≈ 2050 µM) | 500 (≈ 2050 µM) | 97 | 500 (≈ 2050 µM)
3 | NNc1nc2ccc([N+](=O)[O-])cc2s1 | 250 (≈ 1190 µM) | 500 (≈ 2380 µM) | 500 (≈ 2380 µM) | 500 (≈ 2380 µM) | 500 (≈ 2380 µM) | 250 (≈ 1190 µM) | 250 (≈ 1190 µM) | 99 | 1000 (≈ 4760 µM)
4 | Cc1ccc2nc(NN)sc2c1 | 1000 (≈ 5580 µM) | 1000 (≈ 5580 µM) | 250 (≈ 1390 µM) | 250 (≈ 1390 µM) | 250 (≈ 1390 µM) | 100 (≈ 558 µM) | 500 (≈ 2790 µM) | 98 | > 1000
5 | COc1ccc2nc(NN)sc2c1 | 50 (≈ 256 µM) | 500 (≈ 2560 µM) | 500 (≈ 2560 µM) | 200 (≈ 1020 µM) | 250 (≈ 1280 µM) | 62.5 (≈ 320 µM) | 125 (≈ 640 µM) | 99 | 250 (≈ 1280 µM)
6 | NNc1nc2ccc(Cl)cc2s1 | 200 (≈ 1000 µM) | 200 (≈ 1000 µM) | 250 (≈ 1250 µM) | 500 (≈ 2500 µM) | 500 (≈ 2500 µM) | 100 (≈ 501 µM) | 125 (≈ 626 µM) | 99 | 250 (≈ 1250 µM)
7 | Cc1cccc2sc(NN)nc12 | 500 (≈ 2790 µM) | 250 (≈ 1390 µM) | 500 (≈ 2790 µM) | 500 (≈ 2790 µM) | 500 (≈ 2790 µM) | 250 (≈ 1390 µM) | 250 (≈ 1390 µM) | 98 | 200 (≈ 1120 µM)
8 | NNc1nc2c([N+](=O)[O-])cccc2s1 | 500 (≈ 2380 µM) | 250 (≈ 1190 µM) | 200 (≈ 951 µM) | 500 (≈ 2380 µM) | 250 (≈ 1190 µM) | 500 (≈ 2380 µM) | 250 (≈ 1190 µM) | 98 | 200 (≈ 951 µM)
9 | NNc1nc2cc(Cl)c(Cl)cc2s1 | 250 (≈ 1070 µM) | 500 (≈ 2140 µM) | 500 (≈ 2140 µM) | 250 (≈ 1070 µM) | 500 (≈ 2140 µM) | 100 (≈ 427 µM) | 125 (≈ 534 µM) | 99 | 1000 (≈ 4270 µM)
10 | NNc1nc2c(Cl)cccc2s1 | 100 (≈ 501 µM) | 500 (≈ 2500 µM) | 1000 (≈ 5010 µM) | 500 (≈ 2500 µM) | 500 (≈ 2500 µM) | 250 (≈ 1250 µM) | 250 (≈ 1250 µM) | 99 | 500 (≈ 2500 µM)
11 | Cc1ccc(-c2nnc(-c3cccnc3)o2)cc1 | 500 (≈ 2110 µM) | 500 (≈ 2110 µM) | 1000 (≈ 4210 µM) | 100 (≈ 421 µM) | 250 (≈ 1050 µM) | 250 (≈ 1050 µM) | 100 (≈ 421 µM) | 98 | 500 (≈ 2110 µM)
12 | Cc1ccc(-c2nnc(-c3cccnc3)n2Nc2nc3ccc(F)cc3s2)cc1 | 200 (≈ 497 µM) | 500 (≈ 1240 µM) | 500 (≈ 1240 µM) | 125 (≈ 311 µM) | 100 (≈ 248 µM) | 250 (≈ 621 µM) | 250 (≈ 621 µM) | 98 | 250 (≈ 621 µM)
13 | Cc1ccc(-c2nnc(-c3cccnc3)n2Nc2nc3ccc(Br)cc3s2)cc1 | 50 (≈ 108 µM) | 500 (≈ 1080 µM) | 1000 (≈ 2160 µM) | 125 (≈ 270 µM) | 125 (≈ 270 µM) | 100 (≈ 216 µM) | 100 (≈ 216 µM) | 99 | 1000 (≈ 2160 µM)
14 | Cc1ccc(-c2nnc(-c3cccnc3)n2Nc2nc3ccc([N+](=O)[O-])cc3s2)cc1 | 200 (≈ 466 µM) | 500 (≈ 1160 µM) | 500 (≈ 1160 µM) | 250 (≈ 582 µM) | 125 (≈ 291 µM) | 100 (≈ 233 µM) | 200 (≈ 466 µM) | 98 | 500 (≈ 1160 µM)
15 | Cc1ccc(-c2nnc(-c3cccnc3)n2Nc2nc3ccc(C)cc3s2)cc1 | 50 (≈ 125 µM) | 1000 (≈ 2510 µM) | 500 (≈ 1250 µM) | 100 (≈ 251 µM) | 100 (≈ 251 µM) | 125 (≈ 314 µM) | 250 (≈ 627 µM) | 99 | > 1000
16 | COc1ccc2nc(Nn3c(-c4ccc(C)cc4)nnc3-c3cccnc3)sc2c1 | 62.5 (≈ 151 µM) | 500 (≈ 1210 µM) | 250 (≈ 603 µM) | 250 (≈ 603 µM) | 250 (≈ 603 µM) | 250 (≈ 603 µM) | 125 (≈ 302 µM) | 99 | 1000 (≈ 2410 µM)
17 | Cc1ccc(-c2nnc(-c3cccnc3)n2Nc2nc3ccc(Cl)cc3s2)cc1 | 100 (≈ 239 µM) | 500 (≈ 1190 µM) | 500 (≈ 1190 µM) | 500 (≈ 1190 µM) | 500 (≈ 1190 µM) | 250 (≈ 597 µM) | 125 (≈ 298 µM) | 99 | 250 (≈ 597 µM)
18 | Cc1ccc(-c2nnc(-c3cccnc3)n2Nc2nc3c(C)cccc3s2)cc1 | 500 (≈ 1250 µM) | 250 (≈ 627 µM) | 100 (≈ 251 µM) | 500 (≈ 1250 µM) | 250 (≈ 627 µM) | 250 (≈ 627 µM) | 500 (≈ 1250 µM) | 98 | 200 (≈ 502 µM)
19 | Cc1ccc(-c2nnc(-c3cccnc3)n2Nc2nc3c([N+](=O)[O-])cccc3s2)cc1 | 50 (≈ 116 µM) | 500 (≈ 1160 µM) | 1000 (≈ 2330 µM) | 500 (≈ 1160 µM) | 250 (≈ 582 µM) | 12.5 (≈ 29.1 µM) | 25 (≈ 58.2 µM) | 99 | 500 (≈ 1160 µM)
20 | Cc1ccc(-c2nnc(-c3cccnc3)n2Nc2nc3cc(Cl)c(Cl)cc3s2)cc1 | 100 (≈ 221 µM) | 500 (≈ 1100 µM) | 200 (≈ 441 µM) | 250 (≈ 551 µM) | 500 (≈ 1100 µM) | 100 (≈ 221 µM) | 500 (≈ 1100 µM) | 99 | 250 (≈ 551 µM)
21 | Cc1ccc(-c2nnc(-c3cccnc3)n2Nc2nc3c(Cl)cccc3s2)cc1 | 25 (≈ 59.7 µM) | > 1000 | 500 (≈ 1190 µM) | 250 (≈ 597 µM) | 500 (≈ 1190 µM) | 125 (≈ 298 µM) | 500 (≈ 1190 µM) | 99 | 1000 (≈ 2390 µM)
22 | CC1(C)S[C@@H]2[C@H](NC(=O)[C@H](N)c3ccccc3)C(=O)N2[C@H]1C(=O)O [AMPICILLIN] | – | – | – | 250 (≈ 715 µM) | 100 (≈ 286 µM) | 100 (≈ 286 µM) | 100 (≈ 286 µM) | – | –
23 | COC1=CC(=O)C[C@@H](C)[C@]12Oc1c(Cl)c(OC)cc(OC)c1C2=O [GRISEOFULVIN] | – | 100 (≈ 283 µM) | 500 (≈ 1420 µM) | – | – | – | – | – | 100 (≈ 283 µM)
24 | CO[C@H]1/C=C/O[C@@]2(C)Oc3c(C)c(O)c4c(O)c(c(/C=N/N5CCN(C)CC5)c(O)c4c3C2=O)NC(=O)/C(C)=C\C=C\[C@H](C)[C@H](O)[C@@H](C)[C@@H](O)[C@@H](C)[C@H](OC(C)=O)[C@@H]1C [RIFAMPIN] | 40 (≈ 48.6 µM) | – | – | – | – | – | – | 98 | –

Reference: ChEMBL document CHEMBL1240474, “Pharmacological evaluation and characterizations of newly synthesized 1,2,4-triazoles” (2010)
